# Data as given in ChEMBL document CHEMBL1152304, “Alteration of the bis-tetrahydrofuran core stereochemistries in asimicin can affect the cytotoxicity” (J Med Chem, 2008).
# What was measured:
# [1] = system: L1210; assay: Cytotoxicity against mouse L1210 cells at 0.94 ug by disk diffusion assay; format: functional
# How it was run: (§1)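 15 µL of sample dried overnight on 6.5 mm filter disk. Disk placed near edge of 60 mm dish of cells plated in soft agar, incubated 7-10 days. Zone of inhibition measured from disk edge to start of normal-sized colony formation, disk diameter taken as 200 units. Overly toxic samples diluted 1:4 or 1:10 and retested.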
# [2] = system: HCT-116; assay: Cytotoxicity against human HCT116 cells assessed as surviving fraction at 0.01 ug/ml after 168 hrs; format: functional
# How it was run: (§2)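 HCT-116 cells exposed to drug at 0.001-10 µg/mL for 2 h, 24 h or continuously (168 h). Surviving clonogenic cells counted. 90% kill (S10) used as comparison point.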
# [3] = system: HCT-116; assay: Cytotoxicity against human HCT116 cells assessed as surviving fraction at 1 ug/ml after 2 hrs; format: functional; how it was run: as §2
# [4] = system: CCRF-CEM; assay: Cytotoxicity against human CEM cells at 15 ug by disk diffusion assay; format: functional; how it was run: as §1
# [5] = system: L1210; assay: Cytotoxicity against mouse L1210 cells at 60 ug by disk diffusion assay; format: functional; how it was run: as §1
# [6] = Inhibition of bovine heart mitochondrial complex1 activity; parameters: species or system Bos taurus
# How it was run: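 Bovine heart submitochondrial particles, 15 µg/mL, in 0.25 M sucrose, 1 mM MgCl2, 50 mM phosphate pH 7.5. Inhibitor added at various concentrations and equilibrated 5 min. Reaction started with 150 µM NADH and followed spectrophotometrically at 340 nm. IC50 derived.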
# [7] = system: HCT-116; assay: Cytotoxicity against human HCT116 cells assessed as surviving fraction at 0.1 ug/ml after 168 hrs; format: functional; how it was run: as §2
# [8] = system: HCT-116; assay: Cytotoxicity against human HCT116 cells assessed as surviving fraction at 0.0001 ug/ml after 24 hrs; format: functional
# [9] = system: HCT-116; assay: Cytotoxicity against human HCT116 cells assessed as surviving fraction at 0.001 ug/ml after 168 hrs; format: functional; how it was run: as §2
# [10] = Cytotoxicity against human CFU-GM cells at 0.94 ug by disk diffusion assay; format: functional; how it was run: as §1
# [11] = system: HCT-116; assay: Cytotoxicity against human HCT116 cells assessed as surviving fraction at 0.1 ug/ml after 2 hrs; format: functional; how it was run: as §2
# [12] = system: HCT-116; assay: Cytotoxicity against human HCT116 cells assessed as surviving fraction at 10 ug/ml after 24 hrs; format: functional; how it was run: as §2
# [13] = Cytotoxicity against human CFU-GM cells at 15 ug by disk diffusion assay; format: functional; how it was run: as §1
# [14] = system: MC-38; assay: Cytotoxicity against mouse Colon 38 cells at 0.94 ug by disk diffusion assay; format: functional; how it was run: as §1
# [15] = system: HCT-116; assay: Cytotoxicity against human HCT116 cells assessed as surviving fraction at 1 ug/ml after 168 hrs; format: functional; how it was run: as §2
# [16] = system: HCT-116; assay: Cytotoxicity against human HCT116 cells assessed as surviving fraction at 1 ug/ml after 24 hrs; format: functional; how it was run: as §2
# [17] = system: L1210; assay: Cytotoxicity against mouse L1210 cells at 15 ug by disk diffusion assay; format: functional; how it was run: as §1
# [18] = system: HCT-116; assay: Cytotoxicity against human HCT116 cells assessed as surviving fraction at 0.0001 ug/ml after 168 hrs; format: functional
# [19] = system: HCT-116; assay: Cytotoxicity against human HCT116 cells assessed as surviving fraction at 10 ug/ml after 2 hrs; format: functional; how it was run: as §2
# [20] = system: HCT-116; assay: Cytotoxicity against human HCT116 cells at 15 ug by disk diffusion assay; format: functional; how it was run: as §1
# [21] = system: HCT-116; assay: Cytotoxicity against human HCT116 cells assessed as surviving fraction at 10 ug/ml after 168 hrs; format: functional; how it was run: as §2
# [22] = system: HCT-116; assay: Cytotoxicity against human HCT116 cells assessed as surviving fraction at 0.001 ug/ml after 24 hrs; format: functional; how it was run: as §2
# [23] = system: HCT-116; assay: Cytotoxicity against human HCT116 cells assessed as surviving fraction at 0.1 ug/ml after 24 hrs; format: functional; how it was run: as §2
# [24] = system: L1210; assay: Cytotoxicity against mouse L1210 cells at 3.75 ug by disk diffusion assay; format: functional; how it was run: as §1
# [25] = Cytotoxicity against human H125M cells at 15 ug by disk diffusion assay; format: functional; how it was run: as §1
# [26] = Cytotoxicity against human CFU-GM cells at 3.75 ug by disk diffusion assay; format: functional; how it was run: as §1
# [27] = system: HCT-116; assay: Cytotoxicity against human HCT116 cells assessed as surviving fraction at 0.001 ug/ml after 2 hrs; format: functional; how it was run: as §2
# [28] = system: HCT-116; assay: Cytotoxicity against human HCT116 cells assessed as surviving fraction at 0.0001 ug/ml after 2 hrs; format: functional
# [29] = Cytotoxicity against human CFU-GM cells at 60 ug by disk diffusion assay; format: functional; how it was run: as §1
# [30] = system: HCT-116; assay: Cytotoxicity against human HCT116 cells; format: functional, cell-based
# [31] = system: MC-38; assay: Cytotoxicity against mouse Colon 38 cells at 15 ug by disk diffusion assay; format: functional; how it was run: as §1
# [32] = system: HCT-116; assay: Cytotoxicity against human HCT116 cells assessed as surviving fraction at 0.01 ug/ml after 2 hrs; format: functional; how it was run: as §2
# [33] = system: HCT-116; assay: Cytotoxicity against human HCT116 cells assessed as surviving fraction at 0.01 ug/ml after 24 hrs; format: functional; how it was run: as §2
# [34] = system: MC-38; assay: Cytotoxicity against mouse Colon 38 cells at 3.75 ug by disk diffusion assay; format: functional; how it was run: as §1
# [35] = system: MC-38; assay: Cytotoxicity against mouse Colon 38 cells at 60 ug by disk diffusion assay; format: functional; how it was run: as §1
# [36] = Cytotoxicity against human H125M cells at 60 ug by disk diffusion assay; format: functional; how it was run: as §1
# [37] = system: CCRF-CEM; assay: Cytotoxicity against human CEM cells at 60 ug by disk diffusion assay; format: functional; how it was run: as §1
# [38] = system: HCT-116; assay: Cytotoxicity against human HCT116 cells at 60 ug by disk diffusion assay; format: functional; how it was run: as §1
# [39] = system: L1210; assay: Cytotoxicity against mouse L1210 cells at 30 ug by disk diffusion assay; format: functional; how it was run: as §1
# [40] = system: L1210; assay: Cytotoxicity against mouse L1210 cells at 0.3 ug by disk diffusion assay; format: functional; how it was run: as §1
# [41] = Cytotoxicity against human CFU-GM cells at 30 ug by disk diffusion assay; format: functional; how it was run: as §1
# [42] = system: HCT-116; assay: Cytotoxicity against human HCT116 cells at 30 ug by disk diffusion assay; format: functional; how it was run: as §1
# [43] = Cytotoxicity against human CFU-GM cells at 3 ug by disk diffusion assay; format: functional; how it was run: as §1
# [44] = system: MC-38; assay: Cytotoxicity against mouse Colon 38 cells at 3 ug by disk diffusion assay; format: functional; how it was run: as §1
# [45] = Cytotoxicity against human CFU-GM cells at 0.3 ug by disk diffusion assay; format: functional; how it was run: as §1
# [46] = Cytotoxicity against human H125M cells at 30 ug by disk diffusion assay; format: functional; how it was run: as §1
# [47] = system: CCRF-CEM; assay: Cytotoxicity against human CEM cells at 30 ug by disk diffusion assay; format: functional; how it was run: as §1
# [48] = system: MC-38; assay: Cytotoxicity against mouse Colon 38 cells at 30 ug by disk diffusion assay; format: functional; how it was run: as §1
# [49] = system: MC-38; assay: Cytotoxicity against mouse Colon 38 cells at 0.3 ug by disk diffusion assay; format: functional; how it was run: as §1
# [50] = system: L1210; assay: Cytotoxicity against mouse L1210 cells at 3 ug by disk diffusion assay; format: functional; how it was run: as §1
compound,measurement,setting,value
CCCCCCCCCCC(O)C1CCC(C2CCC(C(O)CCCCCCCC[C@H](O)CC3=C[C@@H](C)OC3=O)O2)O1 (stereo partly specified) [ASIMICIN],inhibition zone (IZ),[1],150 Zone units
same,Activity,[2],0.001
same,Activity,[3],0.8
same,inhibition zone (IZ),[4],200 Zone units
same,inhibition zone (IZ),[5],600 Zone units
same,IC50,[6],1.2 nM
same,Activity,[7],0.001
same,Activity,[8],1
same,Activity,[9],0.001
same,inhibition zone (IZ),[10],0 Zone units
same,Activity,[11],0.98
same,Activity,[12],0.12
same,inhibition zone (IZ),[13],300 Zone units
same,inhibition zone (IZ),[14],650 Zone units
same,Activity,[15],0.001
same,Activity,[16],0.48
same,inhibition zone (IZ),[17],200 Zone units
same,Activity,[18],0.66
same,Activity,[19],0.66
same,inhibition zone (IZ),[20],600 Zone units
same,Activity,[21],0.001
same,Activity,[22],0.88
same,Activity,[23],0.54
same,inhibition zone (IZ),[24],400 Zone units
same,inhibition zone (IZ),[25],300 Zone units
same,inhibition zone (IZ),[26],500 Zone units
same,Activity,[27],0.94
same,Activity,[28],0.97
same,inhibition zone (IZ),[29],600 Zone units
same,IC50,[30],0.51 nM
same,inhibition zone (IZ),[31],900 Zone units
same,Activity,[32],0.8
same,Activity,[33],0.73
same,inhibition zone (IZ),[34],950 Zone units
same,inhibition zone (IZ),[35],800 Zone units
CCCCCCCCCC[C@@H](O)[C@H]1CC[C@@H]([C@@H]2CC[C@H]([C@@H](O)CCCCCCCCCC[C@@H](O)CC3=C[C@H](C)OC3=O)O2)O1,inhibition zone (IZ),[36],500 Zone units
same,inhibition zone (IZ),[5],200 Zone units
same,IC50,[6],2.5 nM
same,inhibition zone (IZ),[37],150 Zone units
same,inhibition zone (IZ),[13],250 Zone units
same,inhibition zone (IZ),[17],300 Zone units
same,inhibition zone (IZ),[38],550 Zone units
same,inhibition zone (IZ),[24],150 Zone units
same,inhibition zone (IZ),[26],100 Zone units
same,inhibition zone (IZ),[29],350 Zone units
same,IC50,[30],5.6 nM
same,inhibition zone (IZ),[31],800 Zone units
same,inhibition zone (IZ),[34],650 Zone units
same,inhibition zone (IZ),[35],600 Zone units
CCCCCCCCCC[C@@H](O)[C@@H]1CC[C@@H]([C@@H]2CC[C@H]([C@H](O)CCCCCCCCCC[C@@H](O)CC3=C[C@H](C)OC3=O)O2)O1,inhibition zone (IZ),[39],250 Zone units
same,IC50,[6],3 nM
same,inhibition zone (IZ),[40],50 Zone units
same,inhibition zone (IZ),[41],650 Zone units
same,inhibition zone (IZ),[42],600 Zone units
same,inhibition zone (IZ),[43],550 Zone units
same,inhibition zone (IZ),[44],750 Zone units
same,inhibition zone (IZ),[45],500 Zone units
same,inhibition zone (IZ),[46],600 Zone units
same,inhibition zone (IZ),[47],200 Zone units
same,inhibition zone (IZ),[48],750 Zone units
same,inhibition zone (IZ),[49],500 Zone units
same,inhibition zone (IZ),[50],150 Zone units
CCCCCCCCCC[C@@H](O)[C@H]1CC[C@H]([C@H]2CC[C@H]([C@@H](O)CCCCCCCCCC[C@@H](O)CC3=C[C@H](C)OC3=O)O2)O1,inhibition zone (IZ),[36],250 Zone units
same,inhibition zone (IZ),[5],400 Zone units
same,IC50,[6],3.3 nM
same,inhibition zone (IZ),[37],100 Zone units
same,inhibition zone (IZ),[13],100 Zone units
same,inhibition zone (IZ),[17],400 Zone units
same,inhibition zone (IZ),[38],600 Zone units
same,inhibition zone (IZ),[24],50 Zone units
same,inhibition zone (IZ),[26],0 Zone units
same,inhibition zone (IZ),[29],600 Zone units
same,IC50,[30],27 nM
same,inhibition zone (IZ),[31],750 Zone units
same,inhibition zone (IZ),[34],650 Zone units
same,inhibition zone (IZ),[35],800 Zone units
